Reference: PMC4091680 (Bioorganic & medicinal chemistry, 2014)

How the values were obtained:
[1] = tested on: purified bovine brain tubulin; test: Tubulin polymerization assay; type: biochemical
[2] = tested on: tubulin (colchicine site); test: Inhibition of [3H]colchicine binding to tubulin; parameters: species or system bovine; settings: for Inhibition of colchicine binding % Inhibition ± SD: tubulin 1 µM, colchicine 5 µM
How it was run: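 Purified bovine brain tubulin at 0.1 mg/mL (1.0 µM) was incubated 10 min at 37 °C with 5.0 µM [3H]colchicine, test compound, 5% (v/v) DMSO and 1.0 M glutamate. Reactions were stopped with 0 °C water, filtered through two stacked DEAE-cellulose filters and washed three times with ice-cold water. Filter-bound radiolabel was counted by liquid scintillation; % inhibition ± SD.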

HeLa cells [3] = test: Flow cytometric cell cycle distribution, HeLa; type: cell-based, human; settings: 24 h
How it was run: (§1)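 Per assay, 5×10^5 cells were exposed to test compound at several concentrations for 24 h. Cells were then collected, fixed in ice-cold 70% ethanol, lysed in buffer with RNase A and 0.1% Triton X-100, PI-stained and run on a flow cytometer. Phase distribution came from DNA histograms; means ± SEM of three independent experiments.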

HL-60 cells [4] = test: Flow cytometric cell cycle distribution, HL-60; type: cell-based, human; settings: HL-60, 24 h
How it was run: as §1

HeLa cells [5] = test: Annexin-V/PI apoptosis assay, HeLa; type: cell-based, human; settings: 24 or 48 h
HL-60 cells [6] = test: Annexin-V/PI apoptosis assay, HL-60; type: cell-based, human; settings: HL-60, 24 or 48 h
[7] = tested on: caspase-3 and PARP in HL-60 cells; test: Western blot analysis of caspase-3 and PARP; type: cell-based, human; settings: HL-60, 24 h and 48 h
How it was run: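 HL-60 cells were treated with test compound at various concentrations and times, washed in ice-cold PBS and lysed on ice 30 min. Lysates were cleared at 15000 × g, 4 °C, 10 min. Per lane, 20 µg protein (BCA) was separated by SDS-PAGE (7.5–15%) and blotted to PVDF. Membranes were blocked with 5% BSA, probed overnight at 4 °C for caspase-3 and PARP, then with peroxidase secondaries and ECL. Reprobing for β-actin checked loading.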

Raji = test: MTT cytotoxicity assay, Raji; type: cell-based, human; settings: 48 h
How it was run: (§2)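 Cells grew in RPMI-1640 with 10% FBS, L-glutamine, penicillin and streptomycin at 37 °C, 5% CO2. They were seeded at 10,000/well overnight in 1% FBS medium, then treated 48 h with test compound at 0.1–125 µM; the solvent control was 0.1% DMSO. MTT (0.5 mg/mL final) was added for 4 h, formazan dissolved in DMSO, and absorbance read at 570 nm. Quadruplicates were taken as % of solvent control, IC50 from concentration–response curves.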

HeLa = test: MTT cytotoxicity assay, HeLa; type: cell-based, human; settings: 48 h
How it was run: as §2

Structure (SMILES): COc1cc(NC(=O)/C=C/c2c[nH]c3ccccc23)cc(OC)c1 [Compound 3d, (E)-N-(3,5-Dimethoxyphenyl)-3-(1H-indol-3-yl)acrylamide]
- antitubulin activity (in words) [1]: inactive

Structure (SMILES): COc1ccc(OC)c(NC(=O)/C=C/c2c[nH]c3ccccc23)c1 [Compound 3b, (E)-N-(2,5-Dimethoxyphenyl)-3-(1H-indol-3-yl)acrylamide]
- antitubulin activity (in words) [1]: inactive

Structure (SMILES): COc1cc(NC(=O)/C=C/c2c[nH]c3ccccc23)cc(OC)c1OC [Compound 3e, (E)-3-(1H-Indol-3-yl)-N-(3,4,5-trimethoxyphenyl)acrylamide]
- inhibition of [3H]colchicine binding (in words) ([2]; compound 50 µM): Significant inhibition
- lowest concentration giving increase in G2/M phase cells (HeLa cells [3]): 10 µM
- cells blocked in G2/M (HeLa cells [3]; 15–30 µM): more than 80%
- lowest concentration giving increase in G2/M phase cells (HL-60 cells [4]): 10 µM
- cells blocked in G2/M (HL-60 cells [4]; 15–30 µM): > 60%
- annexin-V+/PI− and annexin-V+/PI+ fractions (apoptosis) (HeLa cells [5]): concentration- and time-dependent increase
- annexin-V+/PI− and annexin-V+/PI+ fractions (apoptosis) (HL-60 cells [6]): concentration- and time-dependent increase
- PARP cleavage [7]: cleavage of its substrate PARP
- caspase-3 activation (cleaved fragments) [7]: induced the activation of caspase-3

Structure (SMILES): COc1ccc(/C=C\c2cc(OC)c(OC)c(OC)c2)cc1O [CA-4, combretastatin A-4]
- Inhibition of colchicine binding % Inhibition ± SD ([2]; compound 1 µM): 88 ± 0.3%
- Inhibition of colchicine binding % Inhibition ± SD ([2]; compound 5 µM): 98 ± 0.8%

Structure (SMILES): COc1cc(CNC(=O)/C=C/c2c[nH]c3ccccc23)ccc1O [Compound 3g, (E)-N-(4-Hydroxy-3-methoxybenzyl)-3-(1H-indol-3-yl)acrylamide]
- activity against Raji cells (in words) (Raji): weak activity

Structure (SMILES): COc1cccc(CNC(=O)/C=C/c2c[nH]c3ccccc23)c1OC [Compound 3h, (E)-N-(2,3-Dimethoxybenzyl)-3-(1H-indol-3-yl)acrylamide]
- activity against HeLa cells (in words) (HeLa): weak activity

Structure (SMILES): COc1ccc(CNC(=O)/C=C/c2c[nH]c3ccccc23)c(OC)c1 [Compound 3i, (E)-N-(2,4-Dimethoxybenzyl)-3-(1H-indol-3-yl)acrylamide]
- activity against Raji cells (in words) (Raji): weak activity

Structure (SMILES): COc1ccc(NC(=O)/C=C/c2c[nH]c3ccccc23)cc1OC [Compound 3c, (E)-N-(3,4-Dimethoxyphenyl)-3-(1H-indol-3-yl)acrylamide]
- antitubulin activity (in words) [1]: inactive
